The record followed here is ChEMBL document CHEMBL3102754, “3D-QSAR study of adamantyl N-benzylbenzamides as melanogenesis inhibitors” (Bioorg Med Chem Lett, 2014).

pIC50: −log10 of the molar value.

The test system of the assay is B16. Description: Antimelanogenic activity in mouse B16 cells after 4 days by spectrophotometry. In kind it is functional, cell-based. The note with it: B16, 96 h. The procedure, abridged: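 Cells seeded at 2 × 10^5 cells/mL and treated in triplicate, with medium changed daily. After 4 d of culture, cells lysed in 1 N NaOH and crude extract transferred for melanin content reading.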
Turning to `O=C(NCc1ccc(O)cc1O)c1cc(C23CC4CC(CC(C4)C2)C3)c(O)cc1O`, the pIC50 is 5.92.

The compound `O=C(NCc1ccc(O)cc1O)c1ccc(O)c(C23CC4CC(CC(C4)C2)C3)c1` had a pIC50 of 6.05.

As for `COc1ccc(C(=O)NCc2ccc(O)cc2O)cc1C12CC3CC(CC(C3)C1)C2`, the pIC50 is 5.85.

In turn, `COc1ccc(CNC(=O)c2cc(C34CC5CC(CC(C5)C3)C4)c(O)cc2O)c(OC)c1` had a pIC50 of 5.43.

Consider `O=C(NCc1ccc(O)cc1)c1cc(C23CC4CC(CC(C4)C2)C3)c(O)cc1O`, for which the negative-log IC50 (pIC50) was 5.91.

The compound `O=C(NCc1ccc(O)c(O)c1)c1ccc(O)cc1O` gave a negative logarithm of the IC50 (pIC50) of 5.10.

With `COc1cc(CNC(=O)c2cc(C34CC5CC(CC(C5)C3)C4)c(O)cc2O)cc(OC)c1`, the pIC50 was 5.59.

`COc1ccc(C(=O)NCCc2ccc(O)cc2)c(O)c1` gave a pIC50 of 5.30.

The compound `O=C(NCCc1ccc(O)cc1)c1cc(C23CC4CC(CC(C4)C2)C3)c(O)cc1O` gave a negative-log IC50 (pIC50) of 5.96.

`COc1ccc(C(=O)NCCc2ccc(O)cc2)c(OC)c1` gave a negative-log IC50 (pIC50) of 4.57.

`O=C(NCc1ccc(O)c(O)c1)c1ccc(O)cc1` gave a negative logarithm of the IC50 (pIC50) of 4.26.

As to `COc1ccc(C(=O)NCCc2ccc(O)cc2)cc1C12CC3CC(CC(C3)C1)C2`, the negative-log IC50 (pIC50) is 5.47.

Compound `COc1cc(CNC(=O)c2ccc(O)c(C34CC5CC(CC(C5)C3)C4)c2)cc(OC)c1` showed a pIC50 of 5.35.

Turning to `COc1ccc(CNC(=O)c2cc(C34CC5CC(CC(C5)C3)C4)c(O)cc2O)c(O)c1`, the negative logarithm of the IC50 (pIC50) was 5.24.

Compound `O=C(NCc1ccc(O)c(O)c1)c1ccc(O)c(C23CC4CC(CC(C4)C2)C3)c1` showed a pIC50 of 5.59.

As to `COc1ccc(C(=O)NCCc2ccc(O)c(O)c2)cc1C12CC3CC(CC(C3)C1)C2`, the negative logarithm of the IC50 (pIC50) was 5.63.

Regarding `COc1ccc(C(=O)NCCc2ccc(O)c(O)c2)cc1`, the pIC50 was 4.64.

In the case of `COc1ccccc1CNC(=O)c1cc(C23CC4CC(CC(C4)C2)C3)c(O)cc1O`, the negative logarithm of the IC50 (pIC50) was 5.64.

As to `COc1ccc(CCNC(=O)c2cc(C34CC5CC(CC(C5)C3)C4)c(O)cc2O)cc1OC`, the pIC50 is 5.39.

In turn, `COc1cc(CNC(=O)c2cc(C34CC5CC(CC(C5)C3)C4)c(O)cc2O)cc(OC)c1OC` had a pIC50 of 5.53.

The compound `COc1ccc(CNC(=O)c2cc(C34CC5CC(CC(C5)C3)C4)c(O)cc2O)cc1OC` gave a pIC50 of 5.42.

`COc1ccc(CCNC(=O)c2ccc(OC)c(C34CC5CC(CC(C5)C3)C4)c2)cc1OC` gave a pIC50 of 5.35.

Compound `COc1ccc(CNC(=O)c2ccc(O)c(C34CC5CC(CC(C5)C3)C4)c2)cc1OC` had a negative logarithm of the IC50 (pIC50) of 5.41.

As to `COc1ccc(OC)c(CNC(=O)c2ccc(O)c(C34CC5CC(CC(C5)C3)C4)c2)c1`, the negative-log IC50 (pIC50) is 5.27.

`COc1ccc(CNC(=O)c2ccc(OC)c(C34CC5CC(CC(C5)C3)C4)c2)cc1OC` gave a pIC50 of 5.30.

The compound `COc1cc(CNC(=O)c2ccc(OC)c(C34CC5CC(CC(C5)C3)C4)c2)cc(OC)c1` gave a negative-log IC50 (pIC50) of 5.30.

Regarding `COc1ccc(OC)c(CNC(=O)c2ccc(OC)c(C34CC5CC(CC(C5)C3)C4)c2)c1`, the pIC50 is 5.50.

In turn, `O=C(NCCc1ccc(O)c(O)c1)c1ccc(O)c(C23CC4CC(CC(C4)C2)C3)c1` gave a pIC50 of 5.68.

Regarding `O=C(NCc1ccc(O)c(O)c1)c1cc(C23CC4CC(CC(C4)C2)C3)c(O)cc1O`, the pIC50 was 5.60.

For `O=C(NCCc1ccc(O)c(O)c1)c1cc(C23CC4CC(CC(C4)C2)C3)c(O)cc1O`, the negative logarithm of the IC50 (pIC50) was 5.36.

As for `O=C(NCc1cc(O)ccc1O)c1ccc(O)cc1O`, the negative logarithm of the IC50 (pIC50) is 4.62.

Turning to `COc1ccc(OC)c(CNC(=O)c2cc(C34CC5CC(CC(C5)C3)C4)c(O)cc2O)c1`, the pIC50 was 5.39.

Regarding `O=C(NCc1cc(O)ccc1O)c1cc(C23CC4CC(CC(C4)C2)C3)c(O)cc1O`, the negative-log IC50 (pIC50) is 6.14.

Consider `COc1ccc(C(=O)NCc2ccc(O)c(O)c2)c(OC)c1`, for which the negative-log IC50 (pIC50) was 5.05.

With `COc1ccc(C(=O)NCc2ccc(O)c(O)c2)cc1`, the pIC50 was 5.00.

In turn, `COc1ccc(C(=O)NCc2ccc(O)c(O)c2)cc1C12CC3CC(CC(C3)C1)C2` showed a pIC50 of 5.65.

For the compound `COc1ccc(C(=O)NCc2ccc(O)c(O)c2)c(O)c1`, the negative-log IC50 (pIC50) was 5.10.

The compound `COc1cc(OC)c(C23CC4CC(CC(C4)C2)C3)cc1C(=O)NCCc1ccc(O)cc1` gave a pIC50 of 5.92.

The compound `O=C(NCCc1ccc(O)c(O)c1)c1ccc(O)cc1` gave a negative-log IC50 (pIC50) of 4.12.

`COc1cc(O)c(C(=O)NCc2ccc(O)c(O)c2)cc1C12CC3CC(CC(C3)C1)C2` gave a negative logarithm of the IC50 (pIC50) of 5.89.

Compound `COc1cc(O)c(C(=O)NCCc2ccc(O)c(O)c2)cc1C12CC3CC(CC(C3)C1)C2` showed a negative-log IC50 (pIC50) of 5.90.

For the compound `COc1cc(O)c(C(=O)NCCc2ccc(O)cc2)cc1C12CC3CC(CC(C3)C1)C2`, the negative logarithm of the IC50 (pIC50) is 5.72.

Turning to `COc1ccc(C(=O)NCCc2ccc(O)c(O)c2)c(OC)c1`, the negative logarithm of the IC50 (pIC50) was 4.96.
